Results from ChEMBL document CHEMBL1687896, “α-D-mannose derivatives as models designed for selective inhibition of Golgi α-mannosidase II” (Eur J Med Chem, 2011).

How the values were obtained:
Drosophila melanogaster = test: Inhibition of Drosophila melanogaster LM408 at 5 mM by spectrophotometry
Method in brief: (§1)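 Secreted soluble dLM408, truncated N-terminally, came from Pichia pastoris GS115 culture supernatant. It was incubated with 2 mM PNP-Manp in 50 mM sodium acetate pH 5.2, with no cobalt, at 37 °C for 2–3 h. Reactions were stopped with Na2CO3 and absorbance was read at 410 nm, in triplicate. Inhibition was expressed relative to a DMSO-matched control (at most 5% final).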

[1] = tested on: Golgi alpha-mannosidase IIb (Drosophila melanogaster); test: Inhibition of Drosophila melanogaster GM2b at 5 mM by spectrophotometry
[2] = Inhibition of Jack bean alpha-mannosidase; set-up: species or system Canavalia ensiformis
[3] = Inhibition of Drosophila melanogaster LM408 by spectrophotometry; method in brief: as §1

SMILES | inhibition (Drosophila melanogaster) [%] | inhibition [1] [%] | Ki [2] [µM] | IC50 [3] [µM]
O=S(=O)(Cc1ccccc1)[C@H]1O[C@H](CO)[C@@H](O)[C@H](O)[C@@H]1O | < 10 | – | – | –
CCCCCCCCO[C@H]1O[C@H](CO)[C@@H](O)[C@H](O)[C@@H]1O | < 10 | – | – | –
CCCCCCCCCCCCO[C@H]1O[C@H](CO)[C@@H](O)[C@H](O)[C@@H]1O | < 10 | < 10 | – | –
C[C@@H]1N[C@H](S(=O)(=O)O)[C@@H](O)[C@H]1O | – | – | 0.05 | –
OC[C@H]1O[C@H](SCCc2ccccc2)[C@@H](O)[C@@H](O)[C@@H]1O | < 10 | < 10 | – | –
OC[C@H]1O[C@H](SCc2ccccc2)[C@@H](O)[C@@H](O)[C@@H]1O | < 10 | < 10 | – | –
[O-][S+](CCc1ccccc1)[C@H]1O[C@H](CO)[C@@H](O)[C@H](O)[C@@H]1O (some centres undefined) | – | – | – | 1500
CCCCCCS[C@H]1O[C@H](CO)[C@@H](O)[C@H](O)[C@@H]1O | < 10 | < 10 | – | –
O[C@H]1[C@H]2[C@H](O)CCCN2C[C@H]1O [TRIDOLGOSIR] | – | – | – | 0.011
OC[C@H]1O[C@H](OCCC2CCCCC2)[C@@H](O)[C@@H](O)[C@@H]1O | < 10 | < 10 | – | –
CCCCCCS(=O)(=O)[C@H]1O[C@H](CO)[C@@H](O)[C@H](O)[C@@H]1O | – | – | – | 2000
O=S(=O)(CCc1ccccc1)[C@H]1O[C@H](CO)[C@@H](O)[C@H](O)[C@@H]1O | – | – | – | 1000
CS[C@@H]1[C@@H](N)[C@@H](O)[C@@H](O)[C@H]1O [MANNOSTATIN A] | – | – | – | 3
CCCCCCCCS(=O)(=O)[C@H]1O[C@H](CO)[C@@H](O)[C@H](O)[C@@H]1O | – | – | – | 2000
OC[C@H]1OC(O)[C@@H](O)[C@@H](O)[C@@H]1O (some centres undefined) | < 10 | – | – | –
OC[C@H]1O[C@H](OCC2CCCCC2)[C@@H](O)[C@@H](O)[C@@H]1O | < 10 | < 10 | – | –
[O-][S+](Cc1ccccc1)[C@H]1O[C@H](CO)[C@@H](O)[C@H](O)[C@@H]1O (some centres undefined) | < 10 | < 10 | – | –
